Screens from PubChem BioAssay.
Shown are actives, neighbours in structure and some others; about 1% of the full set was active somewhere.
DNA FID counter: fluorescent intercalator displacement, NS3 helicase counter-screen. actives 0.17% (n = 290,000). inhibition, % at 7.9 µM. DNA fluorescent intercalator displacement, fluorescence; in the data active = inhibition above about 37%;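 also: 0% = vehicle and 100% = reference compound; higher means more ethidium bromide displaced from hairpin DNA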
VIM-2 inhibitor: inhibitors of Pseudomonas aeruginosa VIM-2 metallo-beta-lactamase; AID 1527; purified VIM-2, nitrocefin hydrolysis, epi-absorbance fluorescence; inhibition, % at 5.6 µM; actives 0.89% (n = 290,000);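 active = inhibition above the mean of all tested compounds plus 3 SD, cutoff set per screening run, cut at about 7.5% in these data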;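 also: red hydrolysis product quenches plate fluorescence so inhibitors raise well fluorescence; 0% = enzyme with DMSO and 100% = DMSO without enzyme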
RAD54 inh: inhibitors of human RAD54 branch migration; Q92698; RAD54 Holliday junction branch migration, FAM/BHQ fluorescence; inhibition, % at 10.4 µM; actives 0.14% (n = 360,000);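 active = mean normalized replicate activity at least 40 and at least half of replicates scoring 40 or more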;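 also: 0% = median of neutral control wells and 100% = median of positive control wells; inhibitors cause a drop in the FAM fluorescence signal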
PvdQ acylase: blocks Pseudomonas aeruginosa PvdQ acylase activity; purified PvdQ acylase, fluorescence plate reader; inhibition, % at 10 µM; actives 0.063% (n = 340,000); in the data active = inhibition above about 30%, passing the limit was not always enough;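 also: 0% = vehicle neutral wells and 100% = reference inhibitor wells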
IMP-1 inhibitor: inhibitors of Pseudomonas aeruginosa IMP-1 metallo-beta-lactamase | inhibition, % at 5.6 µM | actives 0.45% (n = 290,000) | purified IMP-1, nitrocefin hydrolysis, epi-absorbance fluorescence | AID 1556;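 active = inhibition above the mean plus 3 SD of all compounds in the same screening run, cut at about 4.5% in these data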;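 also: 0% = IMP-1 with DMSO and 100% = DMSO wells lacking enzyme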
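System: Purified recombinant IMP-1 metallo-beta-lactamase enzyme | Measured by: Fluorescence quenching readout, ex 480/em 530 nm | Replication: Singlicate | Incubation: 15 min preincubation plus 25 min reaction at 25 °C | Evaluation: Percent inhibition from optical density relative to buffer-blank wells | Benchmarks: DMSO with and without IMP-1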
* marks the source's active call; other numbers are inactive results; · = no result shown.

SMILES	DNA FID counter	VIM-2 inhibitor	RAD54 inh	PvdQ acylase	IMP-1 inhibitor
O=C(c1ccc(Cl)c([N+](=O)[O-])c1)N1CCN(C(=O)c2ccco2)CC1	-4	-2	·	3	-2
C[C@@H]1CN([C@@H](C)CO)C(=O)Cc2cc(NS(C)(=O)=O)ccc2O[C@@H]1CN(C)Cc1ccc(C(F)(F)F)cc1	·	·	0	·	·
CN(C)CCSc1nc(-c2ccccc2)nc2c1CCC2	8	9.8*	-2	-3	0
NC1CCN(c2nc3c(cc2F)c(=O)c(C(=O)O)cn3-c2ccc(F)cc2F)C1 (stereo not given)	·	·	9	3	·
CCCCNC(=O)CCCn1c(=S)[nH]c2cc3c(cc2c1=O)OCO3	4	-1	-22	-9	-2
CCCN1C[C@H](C)[C@@H](OC)CN(C)C(=O)c2cc(NS(C)(=O)=O)ccc2OC[C@H]1C	·	·	-9	·	·
Cc1c(C)c2ccc(OCC(=O)Nc3ccc(S(N)(=O)=O)cc3)c(C)c2oc1=O	-38	7.8*	·	7	-1
CCCCNC(=O)OCC(CC)NC(=O)OCC(C)C (stereo not given)	-15	-4	-12	-13	8.7*
CC1=CC(C)C(C(=O)O)C(C(=O)Nc2cccnc2)C1 (stereo not given)	0	-2	·	4	0
Cc1coc2c(C)c3oc(=O)c(CCC(=O)N4C[C@H]5C[C@@H](C4)c4cccc(=O)n4C5)c(C)c3cc12	-53	7.7*	6	-9	-3
Cc1c(OC(C)C(=O)NCC(O)c2ccccc2)ccc2c3c(c(=O)oc12)CCCC3 (stereo not given)	-37	11*	·	8	2
COC(=O)C1=C(C)Nc2nc3ccccc3n2C1c1cc(OC)c(OC)c(OC)c1 (stereo not given)	-18	-1	-4	·	-1
C[C@@H]1CN([C@H](C)CO)C(=O)c2cc(NS(C)(=O)=O)ccc2O[C@@H](C)CCCCO[C@H]1CN(C)CC1CC1	·	·	1	·	·
COc1cc2[nH]c(=O)n(CCC(=O)N3CCC(N4CCCCC4)CC3)c(=O)c2cc1OC	0	7.8*	4	-12	-2
CCC(=O)N1N=C(c2ccc(Cl)cc2)CC1c1ccco1 (stereo not given)	-32	9.5*	·	-8	-3
CCN1CCN(C(=O)c2cc3c(=O)n4ccccc4nc3s2)CC1	-3	12*	13	-6	-2
NC(=O)CCn1c(C(=O)c2cc(Cl)c(N)c(Cl)c2)c2ccccc2[n+]1[O-]	-14	7.8*	-7	5	-4
Nc1c(C(=O)c2ccc(Cl)cc2)sc2nsc(SCCN3CCOCC3)c12	-13	3	-20	-6	0
Nc1nc(SCC(=O)N2N=C(c3ccc(Cl)cc3)CC2c2ccco2)n[nH]1 (stereo not given)	-26	11*	1	-13	-1
COc1ccc(-c2cc3c(=O)n(CC(=O)NCc4ccccc4OC)ncn3n2)cc1	-9	-2	-7	-20	-3
Cc1ccc(/C=C(\CCC(=O)O)c2nc3ccccc3s2)cc1[N+](=O)[O-]	-20	8.8*	-2	0	-1
CCCc1cc(=O)oc2cc(OCC(=O)NCCCn3ccnc3)ccc12	11	9.0*	6	-26	-1
Cc1ccc2sc(N(CCCN(C)C)C(=O)c3ccc(Br)s3)nc2c1C	46*	3	·	6	1
Cc1ccccc1-c1ccc([C@H]2[C@H](CO)N3CCCCN(C(=O)CN4CCOCC4)C[C@@H]23)cc1	·	·	3	·	·
COC(=O)C[C@@H]1CC[C@H]2[C@@H](COc3ccc(NC(=O)c4cc(F)cc(F)c4)cc3C(=O)N2C)O1	·	·	0	·	·
SMILES	DNA FID counter	VIM-2 inhibitor	RAD54 inh	PvdQ acylase	IMP-1 inhibitor
COc1ccc2nc3ccccc3nc2c1N	-7	-1	2	2	-3
Cc1ccc(/C=C2\Oc3c(ccc(O)c3CN3CCN(C)CC3)C2=O)cc1	27	9.5*	·	-8	1
CCn1c(-c2nn(C)cc2Cl)n[nH]c1=S	-7	2	2	0	-4
Cc1cc(C)n2c(=S)[nH]nc2n1	-2	11*	4	-5	-3
O=C(c1cc2c(=O)n3ccccc3nc2s1)N1CCN(Cc2ccc3c(c2)OCO3)CC1	-11	1	·	-18	-4
Cc1cc(C(=O)CN2C(=O)c3ccccc3S2(=O)=O)c(C)n1CC1CCCO1 (stereo not given)	-7	6	1	-11	9.4*
CC(=O)c1ccc(-n2c(C)c(C(C)=O)c3cc(O)ccc32)cc1	-1	10*	13	-11	-1
O=C(C=Cc1ccco1)c1cc(Cl)ccc1O	·	·	-4	45*	·
CNc1ccc(/C=C(\CCC(=O)O)c2nc3ccccc3s2)cc1[N+](=O)[O-]	-19	11*	·	-2	-4
Cc1cc(-c2n[nH]c(=S)n2-c2ccccc2C)cs1	-13	11*	·	-9	-3
